Laboratory results from ChEMBL document CHEMBL1151442, “Genetic and phenotypic identification of fusidic acid-resistant mutants with the small-colony-variant phenotype in Staphylococcus aureus” (2007).
Converted amounts (≈) assume the structure as drawn.

Columns and labels:
Assay type in all cases: functional
[1] = test system: Staphylococcus aureus; assay: Ratio of MIC for kanamycin-resistant Staphylococcus aureus harboring mutations in FusE gene to MIC for wild type kanamycin-susceptible Staphylococcus aureus AH001
[2] = test system: Staphylococcus aureus; assay: Antibacterial activity against kanamycin-resistant and fusidic acid-susceptible Staphylococcus aureus AH298 harboring Gly664Val mutation in fusA gene after 18 to 24 hrs by Etest strip assay
Procedure, shortened: (§1)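 Etest MIC: a single colony was suspended in 0.9% NaCl to 0.5 McFarland and swabbed over Mueller-Hinton agar. The strip was applied and plates were incubated at 37°C for 18 to 24 h until an SCV lawn grew.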

[3] = test system: Staphylococcus aureus; assay: Antibacterial activity against kanamycin-resistant and fusidic acid-susceptible Staphylococcus aureus AH422 harboring +2 frameshift mutation at nucleotide 222 in rplF gene after 18 to 24 hrs by Etest strip assay; procedure, shortened: as §1
[4] = test system: Staphylococcus aureus; assay: Antibacterial activity against kanamycin-resistant and fusidic acid-susceptible Staphylococcus aureus AH420 harboring deletion of nucleotide 72-80 in rplF gene after 18 to 24 hrs by Etest strip assay; procedure, shortened: as §1
[5] = test system: Staphylococcus aureus; assay: Antibacterial activity against kanamycin-resistant and fusidic acid-susceptible Staphylococcus aureus AH417 harboring -1 frameshift mutation at nucleotide 422 in rplF gene after 18 to 24 hrs by Etest strip assay; procedure, shortened: as §1
[6] = test system: Staphylococcus aureus; assay: Antibacterial activity against fusidic acid-resistant Staphylococcus aureus AH204 harboring deletion of nucleotide 203-231 in rplF gene after 18 to 24 hrs by Etest strip assay
Procedure, shortened: (§2)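 Mutants of lab strain 8325-4 were selected on LA with FA 2 μg/ml for 48 h at 37°C and purified on selective medium. For the MIC, one colony was suspended in 0.9% NaCl to 0.5 McFarland and swabbed onto Mueller-Hinton agar. An Etest strip was applied and plates were incubated at 37°C for 18–24 h until the lawn was evident.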

[7] = test system: Staphylococcus aureus; assay: Antibacterial activity against fusidic acid-resistant Staphylococcus aureus AH194 harboring Pro404Leu mutation in fusA gene after 18 to 24 hrs by Etest strip assay; procedure, shortened: as §2
[8] = test system: Staphylococcus aureus; assay: Antibacterial activity against fusidic acid-resistant Staphylococcus aureus AH198 harboring Gly452Ser mutation in fusA gene after 18 to 24 hrs by Etest strip assay; procedure, shortened: as §2
[9] = test system: Staphylococcus aureus; assay: Antibacterial activity against fusidic acid-resistant Staphylococcus aureus AH201 harboring Gly452Cys mutation in fusA after 18 to 24 hrs by Etest strip assay; procedure, shortened: as §2
[10] = test system: Staphylococcus aureus; assay: Antibacterial activity against fusidic acid-resistant Staphylococcus aureus AH190 harboring Arg464His mutation in fusA gene after 18 to 24 hrs by Etest strip assay; procedure, shortened: as §2
[11] = test system: Staphylococcus aureus; assay: Antibacterial activity against fusidic acid-resistant Staphylococcus aureus AH188 harboring Gly664Ser mutation in fusA gene after 18 to 24 hrs by Etest strip assay; procedure, shortened: as §2
[12] = test system: Staphylococcus aureus; assay: Antibacterial activity against kanamycin-susceptible wild type Staphylococcus aureus AH001 after 18 to 24 hrs by Etest strip assay
Procedure, shortened: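 The inoculum was a single colony suspended in 0.9% NaCl to 0.5 McFarland and swabbed over a Mueller-Hinton agar plate. An Etest gradient strip was then applied, and the plate was incubated at 37°C for 18 to 24 h until lawn growth was evident. MIC was read from the strip following the manufacturer's instructions.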

[13] = test system: Staphylococcus aureus; assay: Antibacterial activity against kanamycin-resistant Staphylococcus aureus AH366 (SCV-38) harboring Pro114His mutation in fusA gene after 18 to 24 hrs by Etest strip assay
Procedure, shortened: (§3)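 SCVs of a Rifr 8325-4 derivative were selected on LA with KAN at 8, 16 or 24 μg/ml for 48 h at 37°C. They were purified at the same KAN level and screened on LA plus FA 1 μg/ml.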

[14] = test system: Staphylococcus aureus; assay: Antibacterial activity against kanamycin-resistant Staphylococcus aureus AH334 (SCV-6) harboring Thr436Ile mutation in fusA gene after 18 to 24 hrs by Etest strip assay; procedure, shortened: as §3
[15] = test system: Staphylococcus aureus; assay: Antibacterial activity against kanamycin-resistant Staphylococcus aureus AH332 (SCV-4) harboring Ala655Glu mutation in fusA gene after 18 to 24 hrs by Etest strip assay; procedure, shortened: as §3
[16] = test system: Staphylococcus aureus; assay: Antibacterial activity against kanamycin-resistant Staphylococcus aureus AH329 (SCV-1) harboring Arg659Cys mutation in fusA gene after 18 to 24 hrs by Etest strip assay; procedure, shortened: as §3
[17] = test system: Staphylococcus aureus; assay: Antibacterial activity against kanamycin-resistant Staphylococcus aureus AH331 (SCV-3) harboring Arg659His mutation in fusA gene after 18 to 24 hrs by Etest strip assay; procedure, shortened: as §3
[18] = test system: Staphylococcus aureus; assay: Antibacterial activity against kanamycin-resistant Staphylococcus aureus AH347 (SCV-19) harboring Arg659Ser mutation in fusA gene after 18 to 24 hrs by Etest strip assay; procedure, shortened: as §3
[19] = test system: Staphylococcus aureus; assay: Antibacterial activity against kanamycin-resistant Staphylococcus aureus AH380 (SCV-52) harboring -1 frameshift mutation at nucleotide 158 in rplF gene after 18 to 24 hrs by Etest strip assay; procedure, shortened: as §3
[20] = test system: Staphylococcus aureus; assay: Antibacterial activity against kanamycin-resistant Staphylococcus aureus AH377 (SCV-49) harboring +1 frameshift mutation at nucleotide 23 in rplF gene after 18 to 24 hrs by Etest strip assay; procedure, shortened: as §3
[21] = test system: Staphylococcus aureus; assay: Antibacterial activity against kanamycin-resistant Staphylococcus aureus AH348 (SCV-20) harboring TGA stop codon at nucleotide 244 in rplF gene after 18 to 24 hrs by Etest strip assay; procedure, shortened: as §3
[22] = test system: Staphylococcus aureus; assay: Antibacterial activity against kanamycin-resistant Staphylococcus aureus AH392 (SCV-64) harboring -1 frameshift mutation at nucleotide 383 in rplF gene after 18 to 24 hrs by Etest strip assay; procedure, shortened: as §1
[23] = test system: Staphylococcus aureus; assay: Antibacterial activity against kanamycin-resistant Staphylococcus aureus AH379 (SCV-51) harboring TAA stop codon at nucleotide 418 in rplF but gene after 18 to 24 hrs by Etest strip assay; procedure, shortened: as §3
[24] = test system: Staphylococcus aureus; assay: Antibacterial activity against kanamycin-resistant Staphylococcus aureus AH349 (SCV-21) harboring -1 frameshift mutation at nucleotide 404 in rplF gene after 18 to 24 hrs by Etest strip assay; procedure, shortened: as §3
[25] = test system: Staphylococcus aureus; assay: Antibacterial activity against kanamycin-resistant Staphylococcus aureus AH337 (SCV-9) harboring -1 frameshift mutation at nucleotide 220 in rplF gene after 18 to 24 hrs by Etest strip assay; procedure, shortened: as §3
[26] = test system: Staphylococcus aureus; assay: Antibacterial activity against kanamycin-resistant Staphylococcus aureus AH351 (SCV-23) harboring -4 frameshift mutation at nucleotide 45-48 in rplF gene after 18 to 24 hrs by Etest strip assay; procedure, shortened: as §3
[27] = test system: Staphylococcus aureus; assay: Antibacterial activity against kanamycin-resistant Staphylococcus aureus AH362 (SCV-34) harboring TAA stop codon at nucleotide 282 in rplF gene after 18 to 24 hrs by Etest strip assay; procedure, shortened: as §3
[28] = test system: Staphylococcus aureus; assay: Antibacterial activity against kanamycin-resistant Staphylococcus aureus AH390 (SCV-62) harboring +1 frameshift mutation at nucleotide 84 in rplF gene after 18 to 24 hrs by Etest strip assay; procedure, shortened: as §3
[29] = test system: Staphylococcus aureus; assay: Antibacterial activity against kanamycin-resistant Staphylococcus aureus AH386 (SCV-58) harboring -1 frameshift mutation at nucleotide 90 in rplF gene after 18 to 24 hrs by Etest strip assay; procedure, shortened: as §3
[30] = test system: Staphylococcus aureus; assay: Antibacterial activity against kanamycin-resistant and fusidic acid-susceptible Staphylococcus aureus AH421 harboring Pro404Arg mutation in fusA gene after 18 to 24 hrs by Etest strip assay; procedure, shortened: as §1
[31] = test system: Staphylococcus aureus; assay: Antibacterial activity against kanamycin-resistant and fusidic acid-susceptible Staphylococcus aureus AH287 harboring Ala655Glu mutation in fusA gene after 18 to 24 hrs by Etest strip assay; procedure, shortened: as §1

SMILES	fold change (FC) [1]	MIC [2] [µg/mL]	MIC [3] [µg/mL]	MIC [4] [µg/mL]	MIC [5] [µg/mL]	MIC [6] [µg/mL]	MIC [7] [µg/mL]	MIC [8] [µg/mL]	MIC [9] [µg/mL]	MIC [10] [µg/mL]	MIC [11] [µg/mL]	MIC [12] [µg/mL]	MIC [13] [µg/mL]	MIC [14] [µg/mL]	MIC [15] [µg/mL]	MIC [16] [µg/mL]	MIC [17] [µg/mL]	MIC [18] [µg/mL]	MIC [19] [µg/mL]	MIC [20] [µg/mL]	also measured
CN[C@@H]1[C@H](O[C@H]2[C@H](O[C@H]3[C@H](O)[C@@H](O)[C@H](N=C(N)N)[C@@H](O)[C@@H]3N=C(N)N)O[C@@H](C)[C@]2(O)C=O)O[C@@H](CO)[C@H](O)[C@H]1O [STREPTOMYCIN]	3	6 (≈ 10.3 µM)	32	256 (≈ 440 µM)	256	24 (≈ 41.3 µM)	8 (≈ 13.8 µM)	6 (≈ 10.3 µM)	8 (≈ 13.8 µM)	8 (≈ 13.8 µM)	16 (≈ 27.5 µM)	3 (≈ 5.16 µM)	24 (≈ 41.3 µM)	192 (≈ 330 µM)	12 (≈ 20.6 µM)	24 (≈ 41.3 µM)	24 (≈ 41.3 µM)	32 (≈ 55 µM)	24	24	MIC [21]: 16 µg/mL (≈ 27.5 µM); MIC [22]: 16 µg/mL; MIC [23]: 16 µg/mL (≈ 27.5 µM); MIC [24]: 64 µg/mL; MIC [25]: 256 µg/mL; MIC [26]: 256 µg/mL; MIC [27]: 256 µg/mL (≈ 440 µM); MIC [28]: 64 µg/mL; MIC [29]: 96 µg/mL; MIC [30]: 12 µg/mL (≈ 20.6 µM); MIC [31]: 48 µg/mL (≈ 82.5 µM)
NC[C@H]1O[C@H](O[C@H]2[C@H](O)[C@@H](O[C@H]3O[C@H](CO)[C@@H](O)[C@H](N)[C@H]3O)[C@H](N)C[C@@H]2N)[C@H](O)[C@@H](O)[C@@H]1O [KANAMYCIN]	3	32 (≈ 66 µM)	128	256 (≈ 528 µM)	256	8 (≈ 16.5 µM)	2 (≈ 4.13 µM)	4 (≈ 8.26 µM)	6 (≈ 12.4 µM)	4 (≈ 8.26 µM)	24 (≈ 49.5 µM)	1.5 (≈ 3.1 µM)	12 (≈ 24.8 µM)	128 (≈ 264 µM)	12 (≈ 24.8 µM)	12 (≈ 24.8 µM)	16 (≈ 33 µM)	12 (≈ 24.8 µM)	4	6	MIC [21]: 8 µg/mL (≈ 16.5 µM); MIC [22]: 12 µg/mL; MIC [23]: 12 µg/mL (≈ 24.8 µM); MIC [24]: 16 µg/mL; MIC [25]: 96 µg/mL; MIC [26]: 64 µg/mL; MIC [27]: 128 µg/mL (≈ 264 µM); MIC [28]: 256 µg/mL; MIC [29]: 256 µg/mL; MIC [30]: 8 µg/mL (≈ 16.5 µM); MIC [31]: 16 µg/mL (≈ 33 µM)
CC(=O)O[C@H]1C[C@@]2(C)[C@@H](C[C@@H](O)[C@H]3[C@@]4(C)CC[C@@H](O)[C@@H](C)[C@@H]4CC[C@@]32C)/C1=C(\CCC=C(C)C)C(=O)O [FUSIDIC ACID]	32	6 (≈ 11.6 µM)	12	12 (≈ 23.2 µM)	24	4 (≈ 7.74 µM)	4 (≈ 7.74 µM)	32 (≈ 61.9 µM)	12 (≈ 23.2 µM)	6 (≈ 11.6 µM)	4 (≈ 7.74 µM)	0.125 (≈ 0.242 µM)	12 (≈ 23.2 µM)	48 (≈ 92.9 µM)	12 (≈ 23.2 µM)	12 (≈ 23.2 µM)	8 (≈ 15.5 µM)	12 (≈ 23.2 µM)	6	4	MIC [21]: 8 µg/mL (≈ 15.5 µM); MIC [22]: 4 µg/mL; MIC [23]: 6 µg/mL (≈ 11.6 µM); MIC [24]: 4 µg/mL; MIC [25]: 12 µg/mL; MIC [26]: 16 µg/mL; MIC [27]: 12 µg/mL (≈ 23.2 µM); MIC [28]: 16 µg/mL; MIC [29]: 24 µg/mL; MIC [30]: 3 µg/mL (≈ 5.81 µM); MIC [31]: 12 µg/mL (≈ 23.2 µM)
